This note sets out measurements from ChEMBL document CHEMBL3351249, “Potent cholesteryl ester transfer protein inhibitors of reduced lipophilicity: 1,1'-spiro-substituted hexahydrofuroquinoline derivatives” (J Med Chem, 2014).

Data set [1] relates to Mus musculus. Nature of the data set: Increase in HDL-cholesterol in hemizygous human CETP transgenic mouse at 10 mg/kg, po dosed for 5 consecutive days. In kind it is functional. The method, boiled down:
(§1)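 Male hemizygous hCETP or hCETP/hApoB100 transgenic mice, 26−30 weeks, chow-fed. Compound suspended in 0.5% aqueous hydroxyethylcellulose, oral gavage each morning for 5 or 14 days. EDTA blood taken 7 h post-dose (fed for 5-day, after 4 h fast for 14-day) from vena facialis under isoflurane. HDL/LDL cholesterol measured on Cobas Integra 400 Plus. Mean ± SEM, one-way ANOVA with Bonferroni.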

The subject of data set [2] is Mus musculus. Kind of data set: Reduction in plasma LDL-cholesterol in human CETP/human ApoB-100 transgenic mouse at 1 mg/kg, po dosed for 14 consecutive days. The data set is classed as functional. The method, boiled down:
as §1

Data set [3] concerns Mus musculus. Kind of data set: Reduction in plasma LDL-cholesterol in human CETP/human ApoB-100 transgenic mouse at 10 mg/kg, po dosed for 14 consecutive days. The data set is classed as functional. Summed up:
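Hemizygous male human CETP/human apoB100 transgenic mice (B6.SJL-Tg(APOA-CETP)1Dsg Tg(APOB)1102Sgy N10), aged 26–30 weeks and chow-fed, received oral gavage each morning for 14 consecutive days. Compound was suspended in 0.5% aqueous hydroxyethylcellulose. EDTA blood was taken from the facial vein under isoflurane 7 h post-dose after a 4 h fast. Plasma LDL-cholesterol fraction was measured on an automated analyzer. Data are mean ± SEM.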

Data set [4] concerns Plasma. Kind of data set: Drug concentration in plasma of hemizygous human CETP transgenic mouse at 3 mg/kg, po dosed for 5 consecutive days measured on day 3 after cessation of drug treatment. The following applies: in vivo. In kind it is ADME, organism-based. On the set-up: dose 3 mg/kg, route oral. Summed up:
(§2)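 Male hCETP transgenic mice given oral doses for 5 days in 0.5% hydroxyethylcellulose. Tissues and plasma collected at day 3 and day 21 after the last dose. Fat diluted 6:1 with acetonitrile and homogenized. Analysis by LC/MS/MS on a C18 column with QCs at 4.0−1000 nM, accepted within 30% of target.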

A short description of data set [5]: Drug concentration in adipose fat tissue of hemizygous human CETP transgenic mouse at 3 mg/kg, po dosed for 5 consecutive days measured on day 21 after cessation of drug treatment. The data set is classed as ADME, organism-based. On the set-up: dose 3 mg/kg, route oral. As to conditions: read-out: Drug uptake; call rule not given here. Summed up: as §2
In data set [6] the test system is Cynomolgus monkey. Nature of the data set: Effect on left ventricular pressure in cynomolgus monkey up to 100 mg/kg by telemetry. The data set is classed as ADME, organism-based, Macaca fascicularis, Heart left ventricle. On the set-up: dose 100 mg/kg. As to conditions: in vivo. The method, boiled down: (§3)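 Acute telemetry study in conscious cynomolgus monkeys at doses up to 100 mg/kg. Blood pressure, left ventricular pressure, contractility, heart rate and ECG (PR, QRS, QT) recorded. Exposure followed as Cmax and MRT.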

For data set [7], the system named is Cynomolgus monkey. Nature of the data set: Effect on heart rate in cynomolgus monkey up to 100 mg/kg by telemetry. In kind it is ADME, organism-based, Macaca fascicularis. On the set-up: dose 100 mg/kg. As to conditions: in vivo. Summed up:
as §3

Data set [8] concerns Cynomolgus monkey. Nature of the data set: Effect on electrocardiogram parameters in cynomolgus monkey assessed as changes in QT-interval up to 100 mg/kg by telemetry. In kind it is ADME, organism-based, Macaca fascicularis. More on the design: dose 100 mg/kg. As to conditions: in vivo. The method, boiled down:
as §3

Data set [9] in a line: Cmax in cynomolgus monkey up to 100 mg/kg. In kind it is ADME, organism-based, Macaca fascicularis. On the set-up: dose 100 mg/kg. As to conditions: in vivo. Summed up:
as §3

Data set [10] concerns the target T1, Cholesteryl ester transfer protein (Homo sapiens, UniProt P11597).
T1 sequence (P11597 whole entry): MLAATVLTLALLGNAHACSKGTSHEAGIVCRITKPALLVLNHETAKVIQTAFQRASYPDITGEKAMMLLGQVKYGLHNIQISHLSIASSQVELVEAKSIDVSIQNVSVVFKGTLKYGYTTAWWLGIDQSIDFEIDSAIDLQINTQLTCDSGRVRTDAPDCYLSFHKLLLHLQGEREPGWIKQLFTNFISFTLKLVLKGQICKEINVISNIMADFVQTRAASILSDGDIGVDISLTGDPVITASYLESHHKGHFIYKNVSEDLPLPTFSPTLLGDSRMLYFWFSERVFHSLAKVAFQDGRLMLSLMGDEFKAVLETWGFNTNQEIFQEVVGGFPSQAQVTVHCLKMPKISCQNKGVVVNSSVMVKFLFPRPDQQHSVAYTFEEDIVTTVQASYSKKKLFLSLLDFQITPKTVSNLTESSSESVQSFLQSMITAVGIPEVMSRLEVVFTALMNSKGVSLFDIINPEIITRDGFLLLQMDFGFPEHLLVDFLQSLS
Kind of data set: Inhibition of human recombinant CETP in presence of 88% human plasma by fluorescence transfer assay. The method, boiled down: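 Fluorescent neutral-lipid transfer from donor to acceptor particles by human recombinant CETP, with the test compound added in DMSO. Incubation 3 h at 37 °C. CE transfer is read as the fluorescence change at 485/535 nm. IC50 comes from a four-parameter logistic fit with variable slope. For this line the reaction contains 88% human plasma.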

Data set [11] can be described thus: AUC (0 to 24 hrs) in C57BL/6J mouse at 10 umol/kg, po. The data set is classed as ADME, organism-based. On the set-up: time < 24 hr, dose 10 umol/kg, route oral. As to conditions: plasma.

Bounds are passed on as bounds.

In the case of `CC(C)c1nc2c(c3c1[C@@H](c1ccc(C(F)(F)F)cc1)OC31CCOCC1)[C@@H](O)CC(C)(C)C2`, the Activity in data set [1] is listed as 37.4%; in data set [6], “Non-toxic”; in [7], “Non-toxic”; in data set [8] it was “Non-toxic”. The inhibition in vivo – broadly, the drop in the measured response relative to a control, in per cent – at 1 mg/kg in data set [2] was 26.2%. The molecule also came in with an inhibition in vivo at 10 mg/kg in data set [3] of 60%. The Drug uptake result in data set [4] was “Active”. Besides, the concentration at 21 days after cessation of treatment in data set [5] is below 0.03 µM. The Cmax (commonly the highest concentration seen after dosing) in data set [9] is above 10 µM. In [10], the IC50 (usually the concentration needed to halve the response being measured) came to 151 nM. Further, in data set [11], the AUC(0-t) (in general, exposure summed from dosing to a finite time, without extrapolation to infinity) at 24 h came out at 4.9 µM·h.
